Results from ChEMBL document CHEMBL5303300, “EUbOPEN Chemogenomics Library - Multiplex” (2023).
Values joined by “and” are separate entries in the source; they are usually repeats but may differ in a detail not shown here. Identical values can stand only once.

Test system: Fibroblast
Assay: Multiplex assay against human fibroblast
Format: toxicity, cell-based
Conditions: number of replicates 2
How it was run: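 On a CQ1 microscope at 37°C and 5% CO2, live cells were imaged after compound addition. They had been stained at seeding with Hoechst33342, BioTracker Green Microtubule Cytoskeleton Dye, MitoTracker Red and Annexin V Alexa Fluor 680. CellPathfinder machine-learning gating assigned cells to Hoechst high-intensity objects or normal cells, normal cells to healthy, pyknosed or fragmented nuclei, and pyknosed cells to mitotic or apoptotic. Tubulin, mitochondrial-mass and membrane-permeability phenotypes are per cents of healthy-nucleus cells.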

[1] = 12 h, 1 µM, compound concentration 1 uM
[2] = 12 h, 10 µM, compound concentration 10 uM
[3] = 24 h, 1 µM, compound concentration 1 uM
[4] = 24 h, 10 µM, compound concentration 10 uM
[5] = 48 h, 1 µM, compound concentration 1 uM
[6] = 48 h, 10 µM, compound concentration 10 uM

## CN(C)[C@H]1CC[C@H](Nc2ncc3ncnc(Nc4ccc(F)c(Cl)c4)c3n2)CC1
[1]
  Population Apoptotic (%): 68% and 45%
  Population Fragmented Nuclei (%): 26% and 29%
  Population Healthy Nuclei (%): 54% and 50%
  Population Hoechst High Intensity Objects (%): 1% and 0%
  Population Membrane Permeable-Phenotype (%): 4% and 9%
  Population Mitochondria Different-Phenotype (%): 1%
  Population Mitotic Cells (%): 31% and 55%
  Population Normal (%): 98% and 99%
  Population Pyknosed Nuclei (%): 18% and 19%
  Population Tubulin-Different-Phenotype (%): 16% and 11%
  Total Cell Count: 309 and 205
[2]
  Population Apoptotic (%): 31% and 27%
  Population Fragmented Nuclei (%): 30% and 24%
  Population Healthy Nuclei (%): 45% and 51%
  Population Hoechst High Intensity Objects (%): 18% and 10%
  Population Membrane Permeable-Phenotype (%): 2% and 3%
  Population Mitochondria Different-Phenotype (%): 0%
  Population Mitotic Cells (%): 68% and 72%
  Population Normal (%): 81% and 89%
  Population Pyknosed Nuclei (%): 24% and 23%
  Population Tubulin-Different-Phenotype (%): 4% and 3%
  Total Cell Count: 681 and 574
[3]
  Population Apoptotic (%): 54% and 67%
  Population Fragmented Nuclei (%): 28% and 20%
  Population Healthy Nuclei (%): 48% and 63%
  Population Hoechst High Intensity Objects (%): 0%
  Population Membrane Permeable-Phenotype (%): 3% and 6%
  Population Mitochondria Different-Phenotype (%): 1% and 2%
  Population Mitotic Cells (%): 45% and 32%
  Population Normal (%): 100% and 99%
  Population Pyknosed Nuclei (%): 23% and 16%
  Population Tubulin-Different-Phenotype (%): 11% and 13%
  Total Cell Count: 208 and 288
[4]
  Population Apoptotic (%): 18% and 27%
  Population Fragmented Nuclei (%): 27% and 28%
  Population Healthy Nuclei (%): 44% and 47%
  Population Hoechst High Intensity Objects (%): 19% and 27%
  Population Membrane Permeable-Phenotype (%): 6% and 3%
  Population Mitochondria Different-Phenotype (%): 0% and 1%
  Population Mitotic Cells (%): 81% and 72%
  Population Normal (%): 80% and 72%
  Population Pyknosed Nuclei (%): 27% and 24%
  Population Tubulin-Different-Phenotype (%): 5% and 4%
  Total Cell Count: 464 and 636
[5]
  Population Apoptotic (%): 68% and 56%
  Population Fragmented Nuclei (%): 22% and 32%
  Population Healthy Nuclei (%): 61% and 50%
  Population Hoechst High Intensity Objects (%): 2% and 0%
  Population Membrane Permeable-Phenotype (%): 7% and 9%
  Population Mitochondria Different-Phenotype (%): 0%
  Population Mitotic Cells (%): 31% and 43%
  Population Normal (%): 97% and 99%
  Population Pyknosed Nuclei (%): 15% and 17%
  Population Tubulin-Different-Phenotype (%): 10% and 6%
  Total Cell Count: 264 and 218
[6]
  Population Apoptotic (%): 20% and 21%
  Population Fragmented Nuclei (%): 31% and 34%
  Population Healthy Nuclei (%): 38% and 37%
  Population Hoechst High Intensity Objects (%): 22% and 26%
  Population Membrane Permeable-Phenotype (%): 5% and 1%
  Population Mitochondria Different-Phenotype (%): 0%
  Population Mitotic Cells (%): 79% and 78%
  Population Normal (%): 77% and 73%
  Population Pyknosed Nuclei (%): 30% and 27%
  Population Tubulin-Different-Phenotype (%): 5% and 2%
  Total Cell Count: 527 and 613

## COc1cc(Br)c(S(=O)(=O)Nc2ccc(C(F)(F)F)c(O[C@@H]3CCN(C)C3)c2)cc1OC
[1]
  Population Apoptotic (%): 54% and 48%
  Population Fragmented Nuclei (%): 13% and 15%
  Population Healthy Nuclei (%): 71% and 63%
  Population Hoechst High Intensity Objects (%): 0%
  Population Membrane Permeable-Phenotype (%): 3% and 4%
  Population Mitochondria Different-Phenotype (%): 0%
  Population Mitotic Cells (%): 45% and 51%
  Population Normal (%): 100% and 99%
  Population Pyknosed Nuclei (%): 14% and 21%
  Population Tubulin-Different-Phenotype (%): 8% and 14%
  Total Cell Count: 161 and 215
[2]
  Population Apoptotic (%): 42% and 34%
  Population Fragmented Nuclei (%): 12% and 15%
  Population Healthy Nuclei (%): 61% and 63%
  Population Hoechst High Intensity Objects (%): 0%
  Population Membrane Permeable-Phenotype (%): 8% and 7%
  Population Mitochondria Different-Phenotype (%): 1% and 0%
  Population Mitotic Cells (%): 57% and 65%
  Population Normal (%): 100%
  Population Pyknosed Nuclei (%): 25% and 21%
  Population Tubulin-Different-Phenotype (%): 36% and 23%
  Total Cell Count: 164 and 244
[3]
  Population Apoptotic (%): 50% and 65%
  Population Fragmented Nuclei (%): 12% and 16%
  Population Healthy Nuclei (%): 67% and 62%
  Population Hoechst High Intensity Objects (%): 0%
  Population Membrane Permeable-Phenotype (%): 6% and 7%
  Population Mitochondria Different-Phenotype (%): 0% and 3%
  Population Mitotic Cells (%): 50% and 34%
  Population Normal (%): 99% and 100%
  Population Pyknosed Nuclei (%): 19% and 20%
  Population Tubulin-Different-Phenotype (%): 13% and 16%
  Total Cell Count: 157 and 207
[4]
  Population Apoptotic (%): 53% and 68%
  Population Fragmented Nuclei (%): 17% and 15%
  Population Healthy Nuclei (%): 63% and 69%
  Population Hoechst High Intensity Objects (%): 0%
  Population Membrane Permeable-Phenotype (%): 10% and 6%
  Population Mitochondria Different-Phenotype (%): 4% and 3%
  Population Mitotic Cells (%): 46% and 31%
  Population Normal (%): 100%
  Population Pyknosed Nuclei (%): 19% and 15%
  Population Tubulin-Different-Phenotype (%): 36% and 23%
  Total Cell Count: 163 and 231
[5]
  Population Apoptotic (%): 66% and 76%
  Population Fragmented Nuclei (%): 11% and 18%
  Population Healthy Nuclei (%): 72% and 69%
  Population Hoechst High Intensity Objects (%): 0%
  Population Membrane Permeable-Phenotype (%): 5% and 4%
  Population Mitochondria Different-Phenotype (%): 1%
  Population Mitotic Cells (%): 33% and 24%
  Population Normal (%): 100%
  Population Pyknosed Nuclei (%): 15% and 12%
  Population Tubulin-Different-Phenotype (%): 10% and 7%
  Total Cell Count: 154 and 204
[6]
  Population Apoptotic (%): 64% and 55%
  Population Fragmented Nuclei (%): 19% and 16%
  Population Healthy Nuclei (%): 71%
  Population Hoechst High Intensity Objects (%): 0%
  Population Membrane Permeable-Phenotype (%): 9% and 4%
  Population Mitochondria Different-Phenotype (%): 0% and 1%
  Population Mitotic Cells (%): 35% and 44%
  Population Normal (%): 100%
  Population Pyknosed Nuclei (%): 8% and 12%
  Population Tubulin-Different-Phenotype (%): 17% and 9%
  Total Cell Count: 156 and 218
